Experimental data reported in ChEMBL document CHEMBL2021883, “Amino acid, dipeptide and pseudodipeptide conjugates of ring-substituted 8-aminoquinolines: synthesis and evaluation of anti-infective, β-haematin inhibition and cytotoxic activities” (Eur J Med Chem, 2012).
In brackets after ≈: the same amount, converted by molar mass. Activity calls are given as the source filed them. Unless noted, no cut-off for these calls is given here.

Experiments:
[1] = tested on: Pseudomonas aeruginosa; experiment: Antimicrobial activity against Pseudomonas aeruginosa ATCC 27853 by CLSI method; type: functional, organism-based
In short: (§1)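 Antibacterial testing used CLSI/NCCLS broth dilution for aerobically growing bacteria, with 20 as the highest test concentration.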

[2] = Inhibition of beta-hematin formation; type: functional
[3] = tested on: Plasmodium falciparum; experiment: Antimalarial activity against chloroquine-sensitive Plasmodium falciparum D6 assessed as plasmodial LDH activity; type: functional, organism-based
[4] = tested on: Candida albicans; experiment: Antifungal activity against Candida albicans at 20 ug/ml; type: functional, organism-based
In short: (§2)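 Broth dilution antifungal testing followed the NCCLS reference method for yeasts, with 20 as the highest test concentration. MIC was the lowest concentration with no detectable growth. MFC was the lowest concentration killing the organism.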

[5] = tested on: Leishmania donovani; experiment: Antileishmanial activity against Leishmania donovani promastigote by Alamar Blue assay; type: functional, organism-based
[6] = tested on: Staphylococcus aureus; experiment: Antimicrobial activity against methicillin-resistant Staphylococcus aureus ATCC 43300 by CLSI method; type: functional, organism-based
[7] = tested on: Escherichia coli; experiment: Antimicrobial activity against Escherichia coli ATCC 35218 by CLSI method; type: functional, organism-based
[8] = tested on: Aspergillus fumigatus; experiment: Antifungal activity against Aspergillus fumigatus; type: functional, organism-based
In short: (§3)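 Yeasts and A. fumigatus were tested by broth microdilution following the NCCLS antifungal standards. The highest test concentration was 20.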

[9] = tested on: Plasmodium berghei; experiment: Antimalarial activity against Plasmodium berghei blood-schizont in mouse malaria model assessed as elimination of parasitemia at 10 mg/kg, po for 4 days for 4 days measured after 7 days; type: functional, organism-based; set-up: dose 10 mg/kg
In short: (§4)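 P. berghei-infected mice, 6 per group, received compound orally once daily for 4 days at 10, 25, 50 or 100 mg/kg/day. "Active" meant all treated animals were parasitaemia-negative up to D+7. "Curative" meant complete parasite elimination with survival to D+60. Outcomes were recorded as cured/total.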

[10] = tested on: Plasmodium falciparum; experiment: Antimalarial activity against chloroquine-resistant Plasmodium falciparum W2 assessed as plasmodial LDH activity; type: functional, organism-based
[11] = tested on: Mycobacterium intracellulare; experiment: Antimicrobial activity against Mycobacterium intracellulare ATCC 23068 by Franzblau method; type: functional, organism-based
[12] = tested on: Plasmodium berghei; experiment: Antimalarial activity against Plasmodium berghei blood-schizont in mouse malaria model assessed as elimination of parasitemia at 25 mg/kg, po for 4 days for 4 days measured after 7 days; type: functional, organism-based; set-up: dose 25 mg/kg; in short: as §4
[13] = Selectivity index, ratio of IC50 for african green monkey Vero cells to IC50 for chloroquine-sensitive Plasmodium falciparum D6; type: toxicity, cell-based; conditions: Vero cells versus Plasmodium falciparum D6, read-out: Ratio IC50
[14] = Selectivity index, ratio of IC50 for african green monkey Vero cells to IC50 for chloroquine-resistant Plasmodium falciparum W2; type: toxicity, cell-based; conditions: Vero cells versus Plasmodium falciparum W2, read-out: Ratio IC50
[15] = tested on: Plasmodium berghei; experiment: Antimalarial activity against Plasmodium berghei blood-schizont in mouse malaria model assessed as disease curative activity at 100 mg/kg, po after 60 days; type: functional; in short: as §4
[16] = tested on: Plasmodium berghei; experiment: Antimalarial activity against Plasmodium berghei blood-schizont in mouse malaria model assessed as elimination of parasitemia at 50 mg/kg, po for 4 days for 4 days measured after 7 days; type: functional, organism-based; set-up: dose 50 mg/kg; in short: as §4
[17] = tested on: Candida albicans; experiment: Fungicidal activity against Candida albicans at 20 ug/ml; type: functional, organism-based; in short: as §2
[18] = tested on: Vero; experiment: Cytotoxicity against african green monkey Vero cells upto 23.8 […] by neutral dye assay; type: cell-based, Chlorocebus sabaeus
In short: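 Vero monkey kidney cells were exposed to compound up to a highest concentration of 23.8, with viability read by neutral red uptake.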

[19] = tested on: Staphylococcus aureus; experiment: Antimicrobial activity against Staphylococcus aureus ATCC 29213 by CLSI method; type: functional, organism-based
[20] = tested on: Cryptococcus neoformans; experiment: Antifungal activity against Cryptococcus neoformans; type: functional, organism-based; in short: as §3
[21] = tested on: Pichia kudriavzevii; experiment: Fungicidal activity against Candida krusei at 20 ug/ml; type: functional, organism-based; in short: as §2
[22] = tested on: Nakaseomyces glabratus; experiment: Antifungal activity against Candida glabrata; type: functional, organism-based; in short: as §3
[23] = tested on: Pichia kudriavzevii; experiment: Antifungal activity against Candida krusei at 20 ug/ml; type: functional, organism-based; in short: as §2
[24] = tested on: Escherichia coli; experiment: Bactericidal activity against Escherichia coli ATCC 35218 at 20 ug/ml by CLSI method; type: functional, organism-based; in short: as §1
[25] = tested on: Escherichia coli; experiment: Antimicrobial activity against Escherichia coli ATCC 35218 at 20 ug/ml by CLSI method; type: functional, organism-based; in short: as §1
[26] = tested on: Mycobacterium intracellulare; experiment: Bactericidal activity against Mycobacterium intracellulare ATCC 23068 at 20 ug/ml by Franzblau method; type: functional, organism-based
[27] = tested on: Mycobacterium intracellulare; experiment: Antimicrobial activity against Mycobacterium intracellulare ATCC 23068 at 20 ug/ml by Franzblau method; type: functional, organism-based
[28] = tested on: Pichia kudriavzevii; experiment: Antifungal activity against Candida krusei; type: functional, organism-based; in short: as §3
[29] = tested on: Plasmodium berghei; experiment: Antimalarial activity against Plasmodium berghei blood-schizont in mouse malaria model assessed as elimination of parasitemia at 100 mg/kg, po for 4 days for 4 days measured after 4 days; type: functional, organism-based; set-up: dose 100 mg/kg
[30] = tested on: Plasmodium berghei; experiment: Antimalarial activity against Plasmodium berghei blood-schizont in mouse malaria model assessed as elimination of parasitemia at 100 mg/kg, po for 4 days for 4 days measured after 7 days; type: functional, organism-based; set-up: dose 100 mg/kg; in short: as §4
[31] = Plasmodium falciparum, D6, read-out: IC50
[32] = Plasmodium falciparum, W2, read-out: IC50

SMILES | Activity [1] | IC50 [2] | IC50 [3, 31] | Activity [4] | IC50 [5] | IC90 [5] | Activity [6] | Activity [7] | Activity [8] | IC50 [10, 32] | Activity [11] | selectivity ratio [13] | selectivity ratio [14] | Activity [17] | IC50 [18] | Activity [19] | IC50 [20] | MFC [20] | MIC [20] | IC50 [22] | also measured
COc1cc(NC(C)CCCNC(=O)[C@H](CCCCN)NC(=O)[C@@H](N)CCCCN)c2ncccc2c1 (some centres undefined) | inactive | 618 µM | 2 µg/mL (≈ 3.88 µM) | inactive | Not Active | inactive | inactive | inactive | inactive | 2.8 µg/mL (≈ 5.43 µM) | inactive | > 11.9 | > 8.5 | inactive | Non-toxic | inactive | 7 µg/mL (≈ 13.6 µM) | 20 µg/mL (≈ 38.8 µM) | 10 µg/mL (≈ 19.4 µM) | – | Activity [9]: Active; Activity [12]: Active; Activity [15]: 100%; Activity [16]: Active
COc1cc(NC(C)CCCNC(=O)C[C@@H](NC(=O)[C@H](N)CCCN)C(=O)O)c2nc(C(C)(C)C)ccc2c1 (some centres undefined) | inactive | > 1000 µM | 2.5 µg/mL (≈ 4.59 µM) | inactive | Not Active | inactive | inactive | inactive | inactive | 3.4 µg/mL (≈ 6.24 µM) | inactive | > 9.5 | > 7 | inactive | Non-toxic | inactive | 4.86 µg/mL (≈ 8.92 µM) | 10 µg/mL (≈ 18.4 µM) | 10 µg/mL (≈ 18.4 µM) | 13.7 µg/mL (≈ 25.1 µM) | Activity [21]: inactive; MFC [22]: 20 µg/mL (≈ 36.7 µM); MIC [22]: 20 µg/mL (≈ 36.7 µM); Activity [23]: inactive
COc1cc(NC(C)CCCNC(=O)[C@@H](CCCNC(=N)N)NC(=O)[C@H](N)CCCNC(=N)N)c2nc(C(C)(C)C)ccc2c1 (some centres undefined) | inactive | > 1000 µM | – | inactive | – | – | – | inactive | inactive | – | inactive | – | – | inactive | Non-toxic | – | 3.55 µg/mL (≈ 5.65 µM) | 10 µg/mL (≈ 15.9 µM) | 10 µg/mL (≈ 15.9 µM) | 12.4 µg/mL (≈ 19.8 µM) | Activity [24]: inactive; IC50 [3]: Not Active; Activity [25]: inactive; Activity [26]: inactive; MFC [22]: 20 µg/mL (≈ 31.9 µM); MIC [22]: 20 µg/mL (≈ 31.9 µM); IC90 ([5]; Leishmania donovani): 34 µg/mL (≈ 54.2 µM); IC50 ([5]; Leishmania donovani, read-out: IC50): 20 µg/mL (≈ 31.9 µM); IC50 [6]: 5.96 µg/mL (≈ 9.49 µM); MBC [6]: 20 µg/mL (≈ 31.9 µM); MIC [6]: 10 µg/mL (≈ 15.9 µM); IC50 [10]: Not Active; Activity [27]: inactive; IC50 [19]: 11.2 µg/mL (≈ 17.8 µM); MBC [19]: 20 µg/mL (≈ 31.9 µM); MIC [19]: 20 µg/mL (≈ 31.9 µM); IC50 [28]: 7.08 µg/mL (≈ 11.3 µM); MFC [28]: 10 µg/mL (≈ 15.9 µM); MIC [28]: 10 µg/mL (≈ 15.9 µM)
COc1cc(NC(C)CCCNC(=O)[C@@H](CCCCN)NC(=O)[C@H](N)CCCCN)c2nc(C(C)(C)C)ccc2c1 (some centres undefined) | inactive | > 1000 µM | 4.76 µg/mL (≈ 8.32 µM) | inactive | Not Active | inactive | inactive | inactive | inactive | 2.8 µg/mL (≈ 4.9 µM) | inactive | > 5 | > 8.5 | inactive | Non-toxic | inactive | 6.5 µg/mL (≈ 11.4 µM) | 10 µg/mL (≈ 17.5 µM) | 10 µg/mL (≈ 17.5 µM) | – | Activity [29]: inactive; Activity [30]: inactive
